High-throughput results deposited in PubChem by Johns Hopkins Ion Channel Center.
Only some compounds are listed: those with a hit (about 3.8% of all), similar ones and a draw of the others.
hERG protect – hERG (human) protection from proarrhythmic block. Q12809. CHO-hERG, FluxOR thallium flux, dofetilide IC70 present. activation (rescue from dofetilide block), less the hit threshold, % at 10 µM. hit rate 0.51% among 310,000;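 active = activation above the mean of controls blocked by dofetilide plus 5 SD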;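 also: thallium influx through hERG after potassium depolarization seen as dye fluorescence rise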
Target sequence (Q12809 whole entry, looked up): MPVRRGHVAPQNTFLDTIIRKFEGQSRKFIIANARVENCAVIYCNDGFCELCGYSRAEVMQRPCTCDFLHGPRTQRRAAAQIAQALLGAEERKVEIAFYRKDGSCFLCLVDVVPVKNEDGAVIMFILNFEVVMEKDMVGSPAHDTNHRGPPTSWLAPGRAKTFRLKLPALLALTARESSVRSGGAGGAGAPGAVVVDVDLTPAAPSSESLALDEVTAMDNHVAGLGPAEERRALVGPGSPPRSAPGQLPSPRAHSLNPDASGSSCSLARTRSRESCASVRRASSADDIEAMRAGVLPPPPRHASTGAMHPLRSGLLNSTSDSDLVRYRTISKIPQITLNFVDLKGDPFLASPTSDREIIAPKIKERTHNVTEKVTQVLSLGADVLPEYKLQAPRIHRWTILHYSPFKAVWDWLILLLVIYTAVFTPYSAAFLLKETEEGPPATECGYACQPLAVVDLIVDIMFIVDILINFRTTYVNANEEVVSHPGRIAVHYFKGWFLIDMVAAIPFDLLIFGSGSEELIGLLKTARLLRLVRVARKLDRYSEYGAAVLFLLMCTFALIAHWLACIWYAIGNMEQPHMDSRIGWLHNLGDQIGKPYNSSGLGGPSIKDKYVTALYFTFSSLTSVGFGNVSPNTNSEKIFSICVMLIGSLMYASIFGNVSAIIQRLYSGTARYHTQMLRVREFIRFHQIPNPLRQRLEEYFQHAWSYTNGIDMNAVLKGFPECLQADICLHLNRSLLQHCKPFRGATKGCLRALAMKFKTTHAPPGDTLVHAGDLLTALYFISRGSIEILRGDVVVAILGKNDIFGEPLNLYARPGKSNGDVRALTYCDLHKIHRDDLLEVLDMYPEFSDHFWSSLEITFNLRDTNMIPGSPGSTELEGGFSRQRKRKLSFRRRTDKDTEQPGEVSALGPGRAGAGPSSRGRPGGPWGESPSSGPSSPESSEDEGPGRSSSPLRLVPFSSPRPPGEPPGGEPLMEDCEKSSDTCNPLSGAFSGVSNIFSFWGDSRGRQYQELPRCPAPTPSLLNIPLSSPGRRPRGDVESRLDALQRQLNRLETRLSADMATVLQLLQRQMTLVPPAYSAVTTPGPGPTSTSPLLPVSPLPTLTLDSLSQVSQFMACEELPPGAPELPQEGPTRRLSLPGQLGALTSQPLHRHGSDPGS
Kir21 inh – blocks the mouse Kir2.1 inward-rectifier potassium channel. P35561. HEK293-Kir2.1, FluxOR thallium flux fluorescence; hits give low values. B-score at 10 µM. hit rate 0.85% among 310,000;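 active = fluorescence ratio B-score at or below minus 3 SD of library scores, with starting-brightness B-score within 2 SD, cut at about -4.2 in these data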;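 also: channel flux triggered by added potassium and thallium sulfate stimulus; B-score of peak minus minimum fluorescence over baseline after thallium stimulus; more negative B-score means stronger Kir2.1 block with less thallium influx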
KCNK9 block – blocks the human KCNK9 two-pore domain potassium channel. AID 488922. hit rate 1.2% among 310,000. B-score at 10 µM. Q9NPC2. HEK293 KCNK9, FluxOR thallium flux fluorescence; hits give low values;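 active = ratio B-score over 3 SD below the library mean, with starting fluorescence within 5 SD of its mean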;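 also: negative B-score means less thallium flux so channel inhibition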
KCNQ1 act – human KCNQ1 channel potentiation or activation; P51787; CHO-K1 KCNQ1, thallium flux FluxOR fluorescence; hits give high values; B-score at 10 µM; hit rate 0.35% among 310,000; AID 2648;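 active = fluorescence ratio B-score, a plate-corrected score, at least three library SD, with initial intensity B-score within 5 SD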
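assay system = KCNQ1-transfected CHO-K1 cells | medium = assay buffer with matched DMSO | probe or stimulus = depolarizing K+/Tl+ stimulus, K2SO4 and Tl2SO4 each 12.5 mM in 5x stock | dosing = single dose | incubation = dye 90 min, compound 20 min, room temperature | detection = kinetic FluxOR fluorescence, 10 s baseline plus 110 s post-stimulus | evaluation = ratio B score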
KCNK3 inh – human KCNK3 channel inhibition, primary screen | O14649 | CHO-KCNK3 thallium flux, FluxOR fluorescence; hits give low values | B-score at 10 µM | hit rate 0.84% among 340,000;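 active = B-score under library mean minus 4 SD, starting fluorescence ratio at most library mean plus 5 SD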;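 also: more negative B-score means stronger inhibition of thallium flux through KCNK3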
KCNQ1 block – human KCNQ1 channel inhibition; B-score at 10 µM; hit rate 1.3% among 310,000; CHO-K1 KCNQ1, FluxOR thallium flux fluorescence; hits give high values;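 active = compounds whose thallium flux B-score, printed positive for inhibition, exceeds three library SD while starting fluorescence stays within three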;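 also: channel opened by potassium depolarization with thallium stimulus after 20 min compound exposure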
KCNK9 block conf – human KCNK9 inhibitor confirmation; HEK293 KCNK9 cells, FluxOR thallium flux fluorescence; hit rate 43% among 4,900; shares compounds with KCNK9 block; inhibition, % at 10 µM;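 active = thallium signal inhibited by more than 5 SD of the compound-free buffer control wells, on both duplicate plates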;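 also: 0% = assay buffer control wells without compound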
Kir2-1 spec – selectivity of KCNK9 modulators against mouse Kir2.1; hit rate 4% among 4,900; Kir2.1 cells, FluxOR thallium flux fluorescence; inhibition, % at 10 µM; shares compounds with KCNK9 block; AID 492993;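 active = thallium signal drop more than 5 SD beyond the mean of the no-compound control wells, seen in both duplicate plates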;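 also: signal is fluorescence rise after thallium addition divided by baseline fluorescence; plate controls were assay buffer only for no effect and full block by chlorpromazine control for full effect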
KCNK9 uninduced – non-induced cell nonspecific activity of KCNK9 modulators. non-induced KCNK9-HEK293, FluxOR thallium flux. AID 492997. inhibition, % at 10 µM. shares compounds with KCNK9 block. hit rate 40% among 4,900;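 active = thallium signal drop beyond 5 SD of the untreated control mean, on both duplicate plates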;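 also: plate controls were buffer only IC0 wells for no effect and SID17386958 at its maximal inhibitory level for full effect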
Starred values were filed as active, the others as inactive; i = inactive; . = no result shown.

SMILES | hERG protect | Kir21 inh | KCNK9 block | KCNQ1 act | KCNK3 inh | KCNQ1 block | KCNK9 block conf | Kir2-1 spec | KCNK9 uninduced
Fc1ccccc1N1CCN(C2CCCN(Cc3cccc(C(F)(F)F)c3)C2)CC1 (configuration not stated) | -13 | -2 | i | i | i | i | i | i | i
CCN(c1ccccc1)c1cc(C)nc2nc(C)nn12 | -6 | -0.69 | i | i | i | i | . | . | .
O=C(Nc1ccc(NC(=O)c2cccs2)cc1)c1cccs1 | -5 | 1.1 | i | i | i | i | . | . | .
CC(NC(=O)COC(=O)c1cccs1)c1ccccc1 (configuration not stated) | -1 | 1.1 | i | i | i | i | . | . | .
O=C(O)Cn1c(COc2ccc(Cl)cc2)nc2ccccc21 | -7 | 2.1 | i | i | i | i | . | . | .
O=Cc1cc(N=Nc2cccc(C(=O)O)c2)ccc1O | -17 | 1.4 | i | i | i | i | . | . | .
Cc1cc(O)c(C(C)C)cc1NC(=O)c1ccccc1Cl | -11 | -2.1 | i | i | i | i | . | . | .
CC#CCN1c2ccccc2[C@]23C[C@@H](C(=O)OC)N(C(=O)c4ccc(Br)cc4)C2=NC(C(=O)OC)=C(C(=O)OC)[C@H]13 | -4 | -0.21 | i | i | . | i | . | . | .
CC(C)(C)c1ccc(OCCNCc2ccccc2)cc1 | -15 | -2.9 | i | i | i | i | . | . | .
C=CCn1c(C)nnc1SCC(=O)NC1CCCCC1 | -4 | 1.4 | i | i | i | i | . | . | .
COc1cccc(CCNC(=O)c2cc(COc3c(F)cccc3F)on2)c1 | -12 | 1.6 | i | i | i | i | i | i | i
COc1cccc(NC(=O)N2CCCC2C(=O)Nc2cc(C)ccc2OC)c1 (configuration not stated) | -7 | -1.6 | i | i | i | i | . | . | .
COc1ccc(C(=O)NNC(=O)CCCCC(=O)NNC(=O)c2ccc(OC)cc2)cc1 | -9 | 0.2 | i | i | i | i | . | . | .
COc1cc(CN2CCN(c3cc(C)ccc3C)CC2)cc([N+](=O)[O-])c1O | -13 | 0.13 | i | i | . | i | i | i | i
Cc1c(C(=O)Nc2ccc3c(c2)OCO3)oc2ccccc12 | -12 | 0.84 | -15* | i | i | i | 62%* | i | 33%*
N#C/C(=C/c1ccc(N2CCOCC2)o1)c1ccc(Cl)cc1 | -23 | 0.2 | -10* | i | i | i | 74%* | 38%* | 80%*
COc1ccccc1NC(=O)Nc1nc(CC(=O)NCc2ccccn2)cs1 | -11 | 1 | i | i | i | i | . | . | .
Cn1c2ccccc2c(=O)c2cc(C#Cc3ccc(N)cc3)ccc21 | -21 | 1.5 | -8.5* | i | i | i | 38%* | i | 26%*
CC/C(=N\NS(=O)(=O)c1ccc(C)cc1)c1ccco1 | -6 | -0.72 | i | i | i | i | . | . | .
Cc1ccc(Oc2ccc(C(F)(F)F)cc2[N+](=O)[O-])c([N+](=O)[O-])n1 | -2 | -1.2 | i | i | i | i | . | . | .
Cc1ccc(CN2CCN(Cc3ccccc3C(F)(F)F)CC2)cc1 | -13 | -4.5* | i | i | i | i | i | i | i
CCCCNC(=O)[C@H]1C[C@H]1[C@@H](O)[C@H](CO)NC(=O)[C@H](Cc1ccccc1)NC(=O)OC(C)(C)C | -4 | -0.15 | i | i | i | i | i | i | i
CCOc1ccc(-c2cc(NC(=O)c3c(F)cccc3F)c(C(=O)O)s2)cc1 | -11 | 2.5 | i | i | i | i | i | i | i
O=C(O)Cc1sc(N/N=C\c2ccncc2)nc1-c1ccccc1 | -6 | 0.14 | -11* | i | i | i | 25%* | i | i
O=C(c1cccc(S(=O)(=O)N2CCCC2)c1)N1CCN(Cc2ccccc2)CC1 | . | . | . | . | i | . | . | . | .
SMILES | hERG protect | Kir21 inh | KCNK9 block | KCNQ1 act | KCNK3 inh | KCNQ1 block | KCNK9 block conf | Kir2-1 spec | KCNK9 uninduced
CCN1CCN(C(=O)c2cc3c(s2)-c2c(C)cccc2OC3)CC1 | -11 | 0 | i | i | i | i | . | . | .
C=CC[C@@H](CC(=O)N[C@H](CO)Cc1ccccc1)C(=O)N[C@H](COC(=O)[C@@H](CC=C)CC(=O)OC(C)(C)C)Cc1ccccc1 | . | . | . | . | i | . | . | . | .
O=C(COc1ccc2c(c1)CCC2)N1CCN(c2ccccc2F)CC1 | -6 | -1.5 | i | i | i | i | i | i | i
Cc1ccc(C(=O)COC(=O)C2CC3CCCC(C2)C3=O)cc1[N+](=O)[O-] (configuration not stated) | -9 | 0.01 | i | i | i | i | . | . | .
CCN1/C(=C/C=C/c2sc3ccccc3[n+]2CC)Sc2ccccc21 | -21 | -1.4 | -24* | i | -13* | i | i | i | i
O=C(C(Br)=Cc1ccccc1)c1ccccc1 | . | . | . | . | i | . | . | . | .
CCNC(=O)CSc1nnc(-c2cccc(S(=O)(=O)N3CCOCC3)c2)o1 | . | . | . | . | i | . | . | . | .
CN(C(=O)COc1cc(=O)n(C)c2ccccc12)c1ccc(Cl)cc1 | -12 | -0.56 | i | i | i | i | . | . | .
CC/C(=N\NC(=O)CSc1ncccn1)c1ccc2c(c1)OCCO2 | -9 | 0.92 | i | i | i | i | . | . | .
O=C(Nc1ccc(OC(F)F)c(Cl)c1)C(c1ccccc1)c1ccccc1 | -16 | -0.75 | -10* | i | i | i | 25%* | i | 41%*
CSc1cccc(NC(=O)CNS(=O)(=O)c2ccccc2)c1 | -8 | -0.79 | i | i | i | i | . | . | .
CC(NC(=O)/C(C#N)=C/c1cn(-c2ccccc2)nc1-c1ccc(F)cc1)c1ccccc1 (configuration not stated) | -6 | -0.31 | i | i | i | i | i | i | i
C=CCOc1ccc(/C=C2\SC(N3CCCCC3)=NC2=O)cc1 | -5 | 0.85 | i | i | i | i | . | . | .
O=C(/C=C/c1cccc([N+](=O)[O-])c1)c1ccc([N+](=O)[O-])o1 | -22 | -0.99 | i | i | i | i | . | . | .
